# Jurkat NFkB inh: lowers PMA/ionomycin-induced NF-kB signal in Jurkat cells. PMA/ionomycin-induced NF-kB luciferase reporter, luminescence. inhibition, % at 4 µM. 330,000 compounds, 0.53% hits. AID 435003; in the data active = inhibition above about 50%
# UPR XBP1 act: activators of adaptive arm of unfolded protein response (XBP1). CHO-XBP1 luciferase reporter, IRE1-XBP1 UPR activation, luminescence; percent of tunicamycin response, DMSO as zero. AID 463104. activation, % at 20 µM. 330,000 compounds, 0.33% hits;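 active = versus positive control, 20 µM dose yields 30% or more activation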;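 note: 100% = tunicamycin at 10 µg/mL and 0% = DMSO only wells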
#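 Material: CHO cell line with stable XBP1 luciferase reporter; schedule: 16-18 h cell attachment at 37 °C, then 6 h compound exposure; signal: glow luminescence from Steady-Glo reagent; medium: serum-containing F12 medium, 10% FBS; benchmarks: tunicamycin 10 µg/mL and vehicle-only wells; read-out: percent activation relative to tunicamycin reference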
# CHOP inh: inhibitors of CHOP induction in ER stress response | inhibition, % at 10 µM | 220,000 compounds, 3.8% hits | CHO-K1 CHOP-promoter luciferase, tunicamycin-induced, 15-18 h;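 active = compounds that reduced the stress-induced luciferase reporter signal by more than about 70% of percent inhibition, limit read from the data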;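 note: 0% = tunicamycin plus vehicle and 100% = wells without tunicamycin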
# UPR CHOP act: apoptotic UPR (CHOP) activation | AID 449763 | CHO-CHOP luciferase reporter, luminescence; percent of tunicamycin response over DMSO baseline | activation, % at 10 µM | 330,000 compounds, 0.34% hits;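 active = at 10 µM dose, activation of 40% or more, normalized to positive control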;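 note: 100% = tunicamycin at 10 µg/mL and 0% = DMSO alone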
#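 Evaluation: % reporter activation, DMSO baseline versus tunicamycin full activation; System: CHO-CHOP luciferase reporter cell line; Input: 500 cells/well; Incubation: 6 h compound treatment, 37 °C; Measured by: Steady-Glo luciferase luminescence; Dosing: one dose, 10 µM in 0.5% DMSO; Buffer or medium: F12 medium, 10% FBS; Benchmarks: positive tunicamycin 10 µg/mL, negative DMSO alone.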
# Gli-Sufu block: Gli-Sufu pathway antagonism. Sufu-KO-LIGHT fibroblasts, Gli luciferase reporter luminescence. inhibition, % at 5 µM. 340,000 compounds, 0.74% hits. AID 588413;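 active = inhibition above about 55%, limit read from the data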;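 note: 0% = DMSO-treated cells and 100% = wells with medium but no cells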
# 697 NFkB inh: inhibitors of the PMA/ionomycin-induced NF-kB reporter in 697 B cells. AID 435022. 330,000 compounds, 0.33% hits. inhibition, % at 4 µM. 697 B-cell NF-kB luciferase reporter, 16 h; in the data active = inhibition above about 35%
# * marks the source's active call; other numbers are inactive results; / = no result given. This is a sample that favours compounds with a hit; in the whole collection about 3.9% have one here.
SMILES,Jurkat NFkB inh,UPR XBP1 act,CHOP inh,UPR CHOP act,Gli-Sufu block,697 NFkB inh
CCc1c(N)nc(N)nc1Nc1ccccc1C,/,/,/,/,47,/
CCOc1ccc(-c2[nH]ncc2Oc2ccccc2OCC)c(O)c1,4,3,80*,-1,3,-2
C=CCn1c(=NC(=O)c2sc3ccccc3c2Cl)sc2cc(S(N)(=O)=O)ccc21,3,26,82*,5,7,-10
COCCN1CCN(c2cc(-c3ccccc3)nc3cc(-c4cccc(F)c4)nn23)CC1,-16,0,80*,6,6,6
COc1ccc(CCNC(=O)CCOc2ccc(C(C)(C)C)cc2)cc1OC,2,-3,/,0,-2,-12
CC(c1ccccc1)N1C(=O)/C(=C/c2ccncc2)SC1=S (centres undefined),14,-4,86*,4,9,-38
O=C(OCC(=O)N1CCCC1)c1ccccc1C(=O)c1ccccc1,3,3,/,3,-15,-3
O=C(Nc1ccc(S(=O)(=O)NC2CCCCC2)cc1)c1ccc(Br)o1,17,-4,83*,0,9,-18
CCCCCCn1c(CN2CCCCC2CC)nc2c1c(=O)n(C)c(=O)n2C (centres undefined),14,-5,92*,4,8,-32
CCCCN(C)S(=O)(=O)c1ccc(C(=O)N=c2sc3cc(NC(C)=O)ccc3n2C)cc1,-8,0,-20,1,-2,-27
O=C(Cn1nnc(-c2ccccc2NC(=O)c2cccs2)n1)Nc1ccccc1,-18,1,80*,0,-30,-7
CC(C)(C)c1cc(C(C)(C)C)cc(S(=O)(=O)CCc2ccccn2)c1,-7,-3,70*,-1,11,-15
CCNc1nc(CC)nc2c1oc1ccccc12,-19,2,12,2,-6,-33
CC1Cc2ccccc2N1S(=O)(=O)c1cnc[nH]1 (centres undefined),8,-5,-6,2,-10,18
Cc1ccccc1Nc1nc(-c2sc(NC(=O)c3ccc([N+](=O)[O-])cc3)nc2C)cs1,-20,4,34,4,/,-90
CCOC(=O)C1=C(C)NC(SCC(=O)Nc2nc(C)cs2)=C(C#N)C1c1cccs1 (centres undefined),12,-2,75*,0,/,19
CCN1CCC2(CC1)N=C(c1ccc(F)cc1)C(=S)N2C(=O)c1ccc(C(C)(C)C)cc1,0,-1,93*,1,3,-10
O=C(COC(=O)CCC(=O)c1ccc(F)cc1)NCCc1ccccc1,12,-1,/,0,-1,16
Cn1c(SCC(=O)Nc2ccccc2)nc2c([nH]c3ccccc32)c1=O,-18,24,11,-1,7,5
Cc1ccc(N(C(=O)CCl)C(C(=O)NC2CCCCC2)c2cccnc2)cc1C (centres undefined),/,/,70,/,93*,/
Cc1ccc(S(=O)(=O)C2CS(=O)(=O)CC2O)cc1 (centres undefined),9,-1,-26,0,-14,11
Cc1cccc(C(=O)Nc2ccccc2SCC(=O)Nc2ccc(C)c(Cl)c2)c1,-24,-3,73*,0,-5,-26
O=C(O)c1ccc(NC2=C/C(=N/S(=O)(=O)c3ccccc3)c3ccccc3C2=O)cc1,4,-2,103*,6,28,-15
CN(Cc1ccccc1)C(=O)COC(=O)CNS(=O)(=O)c1ccc2ccccc2c1,-3,-1,/,3,-8,-2
Nc1c(C(=O)Nc2nccs2)sc2nc(-c3cccs3)cc(C(F)(F)F)c12,5,-2,43,-2,2,8
SMILES,Jurkat NFkB inh,UPR XBP1 act,CHOP inh,UPR CHOP act,Gli-Sufu block,697 NFkB inh
CNC(=O)/C(C#N)=C/c1cn(CC(=O)NCc2ccco2)c2ccccc12,-13,-2,24,0,-6,-3
COc1ccc(NC(=O)CSc2nnc(-c3ccccc3)n2N)cc1,-16,2,-6,0,-19,-17
CN(C)c1ccc(-c2cc(O)c3ncccc3c2)cc1,0,6,/,25,0,-40
CCOC(=O)c1c(CN2CCN(c3ccccc3)CC2)oc2ccc(O)cc12,11,-3,81*,0,11,6
CC1CCN(S(=O)(=O)c2ccc(N=NC3=C(O)CC(C)(C)CC3=O)cc2)CC1,6,-2,17,4,-9,10
NS(=O)(=O)c1ccc(NC(=O)CN2CCc3ccccc3C2)cc1,16,2,/,3,9,10
C=CCNc1nc2c(c(=O)[nH]c(=O)n2C)n1CCCCC,-14,0,71*,0,-3,-12
COc1ccc(/C=N/NC(=O)CSCC(=O)Nc2ccccc2)cc1OC,-5,-1,-12,-1,3,18
CCc1ccc(S(=O)(=O)/N=C2\C=CC(=O)c3ccccc32)cc1,9,18,-30,14,/,-4
CCOc1ccc(-c2nc3scc(-c4cccs4)c3c(=O)[nH]2)cc1,-34,8,73*,-1,-31,-15
O=C(COc1ccc(/C=N/NC(=O)c2ccncc2)cc1)Nc1cccc([N+](=O)[O-])c1,-40,1,/,2,-25,-10
O=C(N/N=C/C1=C(N2CCOCC2)C(=C\c2ccccc2)/CC1)Nc1ccccc1,-8,17,82*,28,-2,-59
O=C(N/N=C/c1cccnc1)c1cc2c(ccc3ccccc32)o1,-7,0,91*,-1,3,-5
CCOC(=O)c1ccc(NC(=O)c2nc[nH]c2C(=O)N2CCc3ccccc3C2)cc1,5,3,72*,1,-23,-23
c1csc(-c2ccc(N3CCOCC3)nn2)c1,-37,-4,/,-1,-35,-69
FC(F)(F)c1ccc(N2CCN(c3ncnc4c3nnn4Cc3ccccc3)CC2)nc1,12,5,91*,2,11,-27
OCCN1CCN(C2Cc3cc(Cl)ccc3Sc3ccc(Cl)cc32)CC1 (centres undefined) (tested in a mixture with another compound),5,2,75*,0,4,-1
O=C(OC1CCN(c2ncc(C(F)(F)F)cc2Cl)CC1)c1ccc(Cl)cc1,6,0,-14,-1,0,12
CCc1ccc(NC(=O)c2ccc3c(c2)C(=O)N(CCOC)C3Nc2ccc(CC)cc2)cc1 (centres undefined),-33,30,94*,28,-18,-17
CCOC(=O)c1sc(NC(=O)CSc2nc3c(cc2C#N)CCCCCC3)c(C#N)c1C,3,3,72*,1,30,-49
